Screening results as filed in PubChem.
MrgX1 ag: agonists of human MrgX1 receptor; MrgX1-HEK293 cells, Fluo-4 calcium fluorescence, agonist mode; active compounds read high; B-score at 10 µM; 310,000 compounds, 0.44% hits; AID 588627;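 active = calcium response B-score plate-corrected fluorescence ratio at least 3 library SD, with starting fluorescence B-score inside 5 SD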
Target sequence (Q96LB2 whole entry, looked up): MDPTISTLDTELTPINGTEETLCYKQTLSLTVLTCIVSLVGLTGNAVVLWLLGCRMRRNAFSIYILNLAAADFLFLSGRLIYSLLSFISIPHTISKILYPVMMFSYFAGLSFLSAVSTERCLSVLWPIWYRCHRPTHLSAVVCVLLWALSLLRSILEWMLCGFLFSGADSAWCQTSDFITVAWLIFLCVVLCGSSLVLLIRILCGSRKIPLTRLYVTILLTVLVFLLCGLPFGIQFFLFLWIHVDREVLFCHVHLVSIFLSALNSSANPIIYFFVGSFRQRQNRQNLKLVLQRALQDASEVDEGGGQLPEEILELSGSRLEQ
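times = overnight plating, then 30 min 37 °C plus 30 min room-temperature dye loading | assay system = stable human MrgX1 HEK293 cell line | input = fifteen thousand cells per well | signal = kinetic calcium dye fluorescence, Fluo-4 NW | dosing = compound delivered in addition one of three | read-out = B-scored fluorescence response ratio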
RGS4 act: RGS4 potentiation or activation. HEK293 M3R/inducible RGS4, carbachol calcium flux Fluo4; active compounds read low. B-score at 10 µM. 310,000 compounds, 0.92% hits. AID 463111;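 active = B-score of the integrated calcium signal more than 4 SD below the library mean, with starting fluorescence not abnormally high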;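 note: negative B-score means reduced calcium response which marks RGS4 activation or potentiation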
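System: HEK293 FlpIn-TREx cells, stable M3R, doxycycline-inducible RGS4. Timing: overnight RGS4 induction, 30 min dye load 37 °C, 20 min compound RT. Also added: carbachol, ECmax concentration. Measured by: Fluo4 fluorescence kinetic imaging of calcium. Evaluation: integrated calcium ratio converted to B score.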
MrgX1 antag: human MrgX1 receptor antagonism, primary screen | MRGX1-HEK293 calcium flux, Fluo-4, BAM8-22 antagonism; active compounds read low | B-score at 10 µM | 310,000 compounds, 1.3% hits;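 active = calcium-response B-score plate-corrected more than 3 library SD below zero, starting fluorescence within 5 deviations, no agonist response on first addition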;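 note: peak minus trough fluorescence over baseline after final BAM8-22 challenge near maximal dose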
MrgX1 PAM: human MrgX1 positive allosteric modulation, primary screen; MrgX1-HEK293, Fluo-4 calcium flux, FDSS; active compounds read high; B-score at 10 µM; 310,000 compounds, 0.63% hits;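 active = plate-corrected calcium response at least 3 library SD above typical, normal starting fluorescence, not activating the receptor alone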;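 note: compound read alongside a low EC10 to EC30 dose of BAM8-22 agonist; peak minus trough fluorescence over baseline measured at the second addition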
RGS4 inh: inhibitors of human RGS4; AID 463165; HEK293 M3R/RGS4 inducible, Fluo-4 calcium flux; active compounds read high; triggered by carbachol at its EC20; P49798; 310,000 compounds, 0.45% hits; B-score at 10 µM;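 active = B-score, a plate-corrected calcium signal, over three deviations above library mean, with baseline fluorescence within five deviations of library mean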;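 note: RGS4 expression induced by doxycycline in cells with stable M3 receptor; B-score is computed from the integrated fluorescence ratio over baseline after carbachol; higher B-score means a larger calcium signal and so more RGS4 inhibition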
Target sequence (P49798 whole entry, looked up): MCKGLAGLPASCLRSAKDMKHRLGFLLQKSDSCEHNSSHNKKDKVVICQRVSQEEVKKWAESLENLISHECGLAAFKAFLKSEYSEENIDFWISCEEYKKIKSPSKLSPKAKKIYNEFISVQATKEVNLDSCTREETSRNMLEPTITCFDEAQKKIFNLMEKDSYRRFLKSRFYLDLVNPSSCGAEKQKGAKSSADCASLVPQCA
RGS4 inh valid: RGS4 inhibitor validation | shares compounds with RGS4 inh | HEK293 M3R/RGS4, carbachol calcium Fluo-4 fluorescence; carbachol added at its EC20; 0 = buffer wells, 100 = carbachol control | calcium response, % at 10 µM | 1,700 compounds, 65% hits;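 active = duplicate-averaged calcium response above the buffer-only control mean plus 5 SD of those controls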;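 note: integrated fluorescence ratio F max minus min over baseline F0; higher response in RGS4-induced cells means RGS4 inhibition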
M3R Ca ctr: checks RGS4 inhibitor effects in non-induced HEK293 M3R cells; activity (percent), % at 10 µM; carbachol calcium Fluo-4; submaximal (EC20) carbachol stimulus; buffer wells 0%, carbachol control wells 100%; 1,900 compounds, 20% hits; shares compounds with RGS4 inh; call rule not given here;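 note: RGS4 induction absent so cells express M3R without RGS4; higher means more calcium signal and flags a non-specific hit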
RGS4 inh ctr2: second RGS4 inhibitor counter-screen in uninduced cells lacking carbachol | 1,900 compounds, 22% hits | calcium response (agonist-mode artifact), % at 10 µM | HEK293 M3R/RGS4 non-induced, Fluo-4 calcium, no carbachol; normalised: buffer wells 0%, carbachol wells 100% | shares compounds with RGS4 inh;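 active = duplicate-averaged calcium rise in uninduced cells above buffer wells' mean plus 5 SD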
Starred values were filed as active, the others as inactive; i = inactive; x = not tested or not shown. Hits are enriched below; roughly 3.5% of the tested compounds scored in any of these assays.

SMILES | MrgX1 ag | RGS4 act | MrgX1 antag | MrgX1 PAM | RGS4 inh | RGS4 inh valid | M3R Ca ctr | RGS4 inh ctr2
CC1=CC(C)(C)N2C(=O)C3(C(C#N)=C(N)OC4=C3C(=O)CC(C)(C)C4)c3cccc1c32 (stereo not drawn) | x | i | x | x | i | x | x | x
O=C1/C(=C\c2ccc(O)cc2)SC(=S)N1Cc1ccccc1 | i | i | i | i | 8.13* | 13.5%* | i | 28.5%*
CCCC(=O)OCCNc1cc(Sc2nc3ccccc3[nH]2)c2nonc2c1[N+](=O)[O-] | i | i | i | i | i | x | i | 14.0%*
O=C/C=C/c1c(-c2ccccc2)cc2oc3ccccc3cc1-2 | 35* | i | i | i | 24.2* | 15.5%* | i | i
COc1cccc(NC(=O)NC2CCCCCCC2)c1 | i | i | i | i | 18.4* | i | i | i
CCOC(=O)C1=C(CSc2nc3c(cc2C#N)CCC3)OC(N)=C(C#N)C1c1ccccc1 (stereo not drawn) | i | i | i | i | i | x | x | x
COc1ccc(C)cc1NC(=O)CN1CCCN(S(=O)(=O)c2ccc(Br)cc2)CC1 | i | i | i | i | i | x | x | x
Cc1ccc(C2=Nc3ccc(Br)cc3C(c3ccncc3)=NN2)cc1 | i | i | i | i | i | x | x | x
Cc1ccc(/C=C(\NC(=O)c2ccc(C)cc2)c2nc(=S)[nH][nH]2)cc1 | i | i | i | i | 10.6* | 35.0%* | 43.5%* | i
Cc1noc(NS(=O)(=O)c2ccc(N/C=C\C(=O)c3ccc(F)cc3)cc2)c1C | i | i | i | i | i | x | 36.5%* | i
COCCCNC(=S)N(CCO)Cc1cc2cc3c(cc2[nH]c1=O)OCO3 | i | i | i | i | i | i | i | i
CCN(CC)C(=S)Nc1ccc([N+](=O)[O-])cc1 | i | i | i | i | i | x | x | x
C/C(=N\N=C(/N)SC1CC(=O)N(c2ccccc2)C1=O)c1cccs1 (stereo not drawn) | i | i | i | i | i | x | i | i
Cc1cccc(OCc2nc(C#N)c(N3CCCC3)o2)c1 | i | i | i | i | i | x | x | x
Cc1sc(NC(=O)c2ccco2)nc1-c1ccccc1 | i | i | i | i | 7.01* | 31.0%* | i | i
COc1ccccc1N(CN1C(=O)c2ccccc2C1=O)C(=O)c1cccc(C)c1 | i | i | i | i | i | x | x | x
O=C(NCc1cccc(Cl)c1)c1ccc(S(=O)(=O)Nc2cccc(C(F)(F)F)c2)cc1 | i | i | i | i | i | i | i | i
COc1cc(NS(=O)(=O)c2ccc(Nc3nc(-c4cccc([N+](=O)[O-])c4)cs3)cc2)nc(OC)n1 | i | i | i | i | i | x | 29.5%* | i
COc1ccc2c(c1)-c1nc(NC(=O)c3ccco3)sc1CC2 | i | i | i | i | 17.3* | 48.0%* | 59.0%* | i
O=c1cc(-c2ccccc2Cl)oc2c([N+](=O)[O-])c(O)cc(O)c12 | i | i | i | i | 10.2* | 32.5%* | 52.0%* | i
Cc1ccccc1OCCNc1cc(N2CCCCC2)ccc1[N+](=O)[O-] | i | i | i | i | i | i | i | i
CC(C)c1ccc(/C=N/NC(=O)c2cccc(Cl)c2)cc1 | i | i | i | i | i | x | x | x
Cc1c(OCC(=O)N[C@@H](Cc2ccccc2)C(=O)O)ccc2c3c(c(=O)oc12)CCC3 | i | i | i | i | i | i | i | i
Cc1cccc(-n2ccc(=O)c(C(=O)Nc3ccc(S(=O)(=O)Nc4onc(C)c4C)cc3)n2)c1 | i | i | i | i | 4.68* | 7.0%* | i | i
Cc1cc(C)n2nc(Sc3ncccc3[N+](=O)[O-])nc2n1 | i | i | i | i | 9.53* | 28.5%* | 34.0%* | i
SMILES | MrgX1 ag | RGS4 act | MrgX1 antag | MrgX1 PAM | RGS4 inh | RGS4 inh valid | M3R Ca ctr | RGS4 inh ctr2
COc1cc(CNc2ccc(N3CCN(C(C)=O)CC3)cc2)ccc1OCc1ccc(F)cc1 | i | i | i | i | i | x | x | x
CCOC(=O)/C=C/C(=O)Nc1ccc(S(=O)(=O)Nc2nccs2)cc1 | i | i | i | i | 5.02* | 23.0%* | i | i
CCN(CC)C(=O)Cn1c(=O)n(CC(=O)N2CCCCC2)c(=O)c2sccc21 | i | i | i | i | 17.2* | i | i | i
Cc1ccc(C2=NC3(CCCC3)NC2=S)cc1 | i | i | i | i | i | x | x | x
COc1ccc(-c2sc3ccc(OC)cc3c2C#CCCO)cc1 | i | i | i | i | i | i | i | i
CC(=O)CCc1oc2ccc([N+](=O)[O-])cc2c1-c1ccc(C)o1 | i | i | i | i | i | x | x | x
COc1ccc(N2C(=O)/C(=C/c3ccc([N+](=O)[O-])cc3)C=C2c2ccccc2)cc1 | i | i | i | i | i | x | x | x
COC(=O)c1ccc(COc2ccccc2/C=C(\C#N)C(=O)Nc2ccc(C)cc2)cc1 | i | i | i | i | i | i | i | i
COc1ccc(/C=C2\Oc3cc(OCC(=O)N4CCC[C@H]4C(=O)O)ccc3C2=O)c(OC)c1 | i | i | i | i | i | x | x | x
CCOC(=O)/C(=C\c1cn(C)c2ccccc12)[N+](=O)[O-] | i | i | -4.6* | i | 5.8* | 34.0%* | i | 20.0%*
Cn1cccc1C(=O)OCC(=O)N1c2ccccc2NC(=O)C1(C)C | i | i | i | i | 5.2* | 6.5%* | i | i
CCCN1CNc2c(c(=O)[nH]c(=S)n2CCc2ccccc2)C1 | i | i | i | i | i | x | x | x
CCc1ccc(Nc2nc(N)nc(CSc3nc4ccccc4s3)n2)cc1 | i | i | i | i | i | i | i | i
